The list is not random: actives were taken first. Their share in the collection is about 5.8%.
T cruzi growth-1: blocks T. cruzi growth in NIH3T3 culture; T. cruzi beta-gal in NIH3T3, GalScreen luminescence, 90 h; inhibition, % at 8.34 µM; actives 5.9% (n = 77,000); AID 624255;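 active = mean inhibition above about 93%, with at least 55% of replicates each passing it, limit read from the data, passing the limit was not always enough; inconclusive = only one of those two conditions holds; inactive = neither condition holds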
IDH1 R132H inh: inhibitors of human IDH1 R132H; O75874; IDH1 R132H reductase, diaphorase/resazurin fluorescence, 60 min; actives 0.18% (n = 70,000); inhibition, % at 10 µM; in the data active = inhibition above about 34%; inconclusive = no clear call, values can overlap the other calls; inactive = below about 11%;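 note: 0% = DMSO and 100% = no enzyme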
Target sequence (O75874 whole entry R132H): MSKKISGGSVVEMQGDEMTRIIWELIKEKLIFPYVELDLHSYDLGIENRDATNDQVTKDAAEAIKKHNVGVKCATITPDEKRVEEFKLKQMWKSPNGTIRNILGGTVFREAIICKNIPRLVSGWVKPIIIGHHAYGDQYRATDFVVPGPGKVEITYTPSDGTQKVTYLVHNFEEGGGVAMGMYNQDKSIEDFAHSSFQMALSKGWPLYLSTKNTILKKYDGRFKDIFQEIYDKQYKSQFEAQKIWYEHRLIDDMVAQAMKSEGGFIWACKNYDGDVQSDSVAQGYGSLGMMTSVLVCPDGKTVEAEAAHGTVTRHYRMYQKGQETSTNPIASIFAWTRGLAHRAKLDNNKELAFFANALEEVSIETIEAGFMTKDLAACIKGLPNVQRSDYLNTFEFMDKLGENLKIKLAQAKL
KDM4C inh: blocks human GASC-1 (KDM4C) demethylase activity | inhibition, % at 12.5 µM | actives 0.15% (n = 96,000) | GST-KDM4C 2-372, H3K9me3 peptide, LANCE TR-FRET | Q9H3R0 | AID 720574;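 active = mean replicate inhibition above about 25%, with at least 55% of replicates also reaching it, limit read from the data, passing the limit was not always enough; inconclusive = only one of those two conditions met; inactive = neither condition met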
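Material: N-terminal GST-fused human GASC-1 (KDM4C) fragment, residues 2-372. Input: 10 nM enzyme. Incubation: enzyme reaction 30 min, then detection 60 min, both room temperature. Doses: one test concentration per compound. Read-out basis: inhibition from TR-FRET ratio decrease. Detection: LANCE TR-FRET, excitation 340 nm, emissions 618 and 671 nm.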
Pf Dd2 growth: P. falciparum Dd2 growth inhibition; SYBR Green, 72 h; hits give low values; activity change, % at 10 µM; actives 2.3% (n = 94,000); in the data active = activity change below about -80%; inconclusive = no clear call, values can overlap the other calls
T cruzi growth-2: Trypanosoma cruzi proliferation inhibition. shares compounds with T cruzi growth-1. T. cruzi beta-gal in NIH3T3, GalScreen luminescence, 90 h. inhibition, % at 8.35 µM. actives 72% (n = 5,600). AID 651739;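 active = mean replicate inhibition above about 95% and at least 55% of replicates individually reaching it, limit read from the data; inconclusive = only one of the two criteria is met; inactive = neither criterion is met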
T cruzi growth-3: Trypanosoma cruzi proliferation inhibition | shares compounds with T cruzi growth-1 | T. cruzi beta-gal in NIH3T3, GalScreen luminescence, 90 h | inhibition, % at 2.09 µM | actives 21% (n = 5,600) | AID 651740;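 active = mean inhibition above about 95%, with at least 55% of replicates also reaching it, limit read from the data; inconclusive = meets just one of the two conditions; inactive = meets neither condition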;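 note: plate controls were neutral control median for no effect and positive control median for full effect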
3T3 cytotox: cytotoxicity in mouse NIH/3T3 fibroblasts. actives 14% (n = 5,600). NIH/3T3 viability, CellTiter-Glo ATP luminescence, 90 h. AID 651742. cytotoxicity (signal decrease), % at 8.35 µM. shares compounds with T cruzi growth-1;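 active = mean signal decrease across replicates above about 35% based on untreated-well scatter, with enough replicates individually passing, limit read from the data; inconclusive = no rule stated though some were filed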;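 note: 0% = median of neutral control wells and 100% = median of positive control wells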
3T3 cytotox 2: NIH/3T3 (mouse) viability loss. NIH/3T3 viability, CellTiter-Glo ATP luminescence, 90 h. actives 56% (n = 5,600). inhibition, % at 24.9 µM. shares compounds with T cruzi growth-1;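 active = mean loss of cell viability signal at or above a set limit, and enough replicates individually reaching it; inconclusive = meets only the mean limit or only the replicate share; inactive = meets neither condition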;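 note: 0% = median of neutral control wells and 100% = median of positive control wells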
* = called active by the depositor; ? = inconclusive; · = no result given; + = active, no number; ! = repeats disagree.

SMILES	T cruzi growth-1	IDH1 R132H inh	KDM4C inh	Pf Dd2 growth	T cruzi growth-2	T cruzi growth-3	3T3 cytotox	3T3 cytotox 2
CN(C)c1ccc2c(c1)[C@@H]1C[C@@H](CC(=O)NCc3cc(F)ccc3F)O[C@@H](CO)[C@@H]1O2	+	-7	9	-87*	72	28	-9	9
COc1ccc(OC)c(NC(=O)COc2ccc(C(=O)Nc3ccc(C)cc3)cc2)c1	·	0	·	·	·	·	·	·
CC(C)NC(=O)N1[C@H](C#N)[C@H](c2ccc(-c3ccc(F)cc3)cc2)[C@@H]1CO	?	·	1	?	96*	109*	3	15
COc1cc(OC)cc(-c2nnc(SCC(=O)Nc3ccc(I)cc3)o2)c1	·	0	·	·	·	·	·	·
C[C@@H]1CN([C@@H](C)CO)C(=O)c2cc(NS(C)(=O)=O)ccc2O[C@@H](C)CCCCO[C@H]1CN(C)S(=O)(=O)c1cn(C)cn1	107*	0	0	32	99*	37	8	8
CC(C)(Oc1ccc(Cl)cc1)C(=O)Nc1cc(-c2nc3ncccc3o2)ccc1Cl	·	0	·	·	·	·	·	·
COc1ccc2c3c(n(C)c2c1)[C@@H](CO)NCC31CCN(Cc2ccccc2F)CC1	·	·	-1	-78	·	·	·	·
C[C@@H]1CN([C@@H](C)CO)C(=O)c2cc(C#CC3CCCCC3)cnc2O[C@@H]1CN(C)C(=O)NC1CCCC1	100*	-3	-3	-51	107*	75	33	100*
C[C@H]1CN([C@@H](C)CO)C(=O)Cc2cc(NC(=O)CCCN(C)C)ccc2O[C@@H]1CN(C)C(=O)Nc1ccc2c(c1)OCO2	?	0	4	-46	17	26	-11	-2
COc1ccc(C#Cc2ccc([C@@H]3[C@H](CO)N4CCCCN(C(=O)Nc5ccc(F)cc5)C[C@@H]34)cc2)cc1	111*	·	0	-67	105*	109*	119*	103*
C[C@@H]1CCCCO[C@H](CN(C)C(=O)Nc2ccc3c(c2)OCO3)[C@H](C)CN([C@@H](C)CO)C(=O)c2cc(NC(=O)Cc3ccccc3)ccc2O1	?	16	13	-74	?	45	-14	-18
COc1ccc2c3c(n(C)c2c1)[C@H](CO)N(CC1CCCC1)CC31CCN(Cc2nccs2)CC1	·	·	1	-71	·	·	·	·
CO[C@H]1CN(C)C(=O)c2ccc(NC(=O)C3CC3)cc2OC[C@@H](C)N(C(=O)c2ccccn2)C[C@H]1C	102*	0	-2	19	53	17	9	0
COc1ccc(NC(=O)N(C)C[C@H]2Oc3cc(-c4ccc(C)cc4)ccc3S(=O)(=O)N([C@H](C)CO)C[C@H]2C)cc1	102*	0	-3	-75	104*	71	1	-1
Cc1ccc(S(=O)(=O)N(C)C[C@H]2OCCCC[C@@H](C)Oc3ccc(NC(=O)Nc4ccc(C(F)(F)F)cc4)cc3C(=O)N([C@@H](C)CO)C[C@H]2C)cc1	·	·	0	-54	·	·	·	·
COc1ccc(CN(C)C[C@H]2OCCCC[C@H](C)Oc3ccc(NC(=O)Nc4cccc5ccccc45)cc3C(=O)N([C@@H](C)CO)C[C@H]2C)cc1	?	2	-4	?	106*	92	25	?
CCOc1ccc(NC(=O)Cn2cc(C(=O)OC)c3ccccc32)cc1	·	0	·	·	·	·	·	·
C[C@H](CO)N1C[C@H](C)[C@@H](CN(C)C(=O)Nc2ccc(C(F)(F)F)cc2)OCCCC[C@H](C)Oc2ccc(NC(=O)CCC(F)(F)F)cc2C1=O	101*	·	-1	-52	108*	89	-8	24
CC(C)C#Cc1ccc([C@@H]2[C@H]3CN(S(=O)(=O)Cc4ccccc4)CCCCN3[C@H]2CO)cc1	101*	·	0	-24	98*	89	18	106*
CCCC#Cc1ccc2c(c1)O[C@@H](CN(C)C(=O)c1ccncc1)[C@@H](C)CN([C@@H](C)CO)S2(=O)=O	108*	-1	1	-34	106*	90	-3	49*
CN(C)C(=O)c1ccc(-c2ccc([C@H]3[C@@H](CO)N4CCCCN(C(=O)C5CCCC5)C[C@@H]34)cc2)cc1	?	·	·	15	110*	93	-20	-2
CN(C)C(=O)c1cccc(-c2ccc([C@H]3[C@@H](CO)N4CCCCN(Cc5cccnc5)C[C@@H]34)cc2)c1	101*	·	0	-25	?	88	-10	-15
Cc1cccc(-c2ccc([C@H]3[C@H]4CN(Cc5cncnc5)CCCCN4[C@H]3CO)cc2)c1	68	·	2	4	·	·	·	·
NCCNc1ccc([N+](=O)[O-])c(NCCO)c1	·	0	·	·	·	·	·	·
CCn1c(SCC(=O)Nc2cccc(C(C)=O)c2)nnc1-c1ccncc1	·	0	·	·	·	·	·	·
SMILES	T cruzi growth-1	IDH1 R132H inh	KDM4C inh	Pf Dd2 growth	T cruzi growth-2	T cruzi growth-3	3T3 cytotox	3T3 cytotox 2
C[C@H](CO)N1C[C@H](C)[C@H](CN(C)Cc2ccccc2)OCCCC[C@H](C)Oc2ccc(NS(=O)(=O)c3ccc(F)cc3)cc2C1=O	?	·	59*	-37	113*	78	11	92*
C/C=C/c1ccc([C@@H]2[C@@H](CNC(=O)CC3CC3)N(C(=O)CC)[C@H]2CO)cc1	113*	·	2	8	9	0	-16	20
O=C(Nc1ccc(F)cc1)N1CCCCN2[C@H](CO)[C@H](c3ccc(-c4ccccc4F)cc3)[C@H]2C1	54	·	·	-17	·	·	·	·
Cc1cccc(-c2ccc([C@H]3[C@@H](CO)N4CCCCN(Cc5cncnc5)C[C@@H]34)cc2)c1	106*	·	2	7	95*	85	37*	102*
COc1ccc(CN(C)C[C@@H]2Oc3ccc(NC(=O)Nc4ccccc4)cc3C(=O)N([C@H](C)CO)C[C@@H]2C)cc1	24	-1	-1	2	·	·	·	·
C[C@H]1CN([C@@H](C)CO)S(=O)(=O)c2ccc(C#Cc3ccc(F)cc3)cc2O[C@@H]1CN(C)C(=O)NC1CCCC1	117*	·	-1	-80	101*	74	-15	107*
C[C@@H]1CN([C@H](C)CO)C(=O)c2cc(NC(=O)Cc3cn(C)c4ccccc34)ccc2O[C@@H]1CN(C)Cc1ccc(Cl)c(Cl)c1	102*	0	0	-9	99*	59	16	37*
N#C[C@@H]1[C@@H](c2ccc(C#Cc3ccccc3F)cc2)[C@H](CO)N1C(=O)c1cccnc1	69	·	-2	-33	·	·	·	·
Cc1cc(C)nc(SCC(=O)c2ccc(Oc3ccccc3)cc2)n1	·	0	·	·	·	·	·	·
